Compound activity deposited in PubChem BioAssay by several laboratories.
LMPTP block = LMPTP phosphatase inhibitors, primary screen, biochemical, fluorescence intensity, uHTS; inhibition, % at 20 µM; AID 651560, 2012; 360,000 tested, 0.22% active; recombinant LMPTP-A, OMFP fluorogenic substrate;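 active = compounds that cut the enzyme signal by at least half of the control window in the single-dose screen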;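 also: plate controls were DMSO wells with enzyme plus substrate for no effect and substrate without enzyme for full effect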
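Buffer or medium: Bis-Tris pH 6.0, DTT, detergent; Assay system: LMPTP-A enzyme; Quantity: 0.625 nM enzyme; Detection: endpoint fluorescence intensity; Times: 50 min dark incubation at room temperature; Controls: substrate-only low control, DMSO enzyme-plus-substrate high control; Doses: single 20 µM dose; Read-out: percent inhibition versus substrate-only and uninhibited controls; Reagent: 400 µM OMFP.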
Scp1 inh = Scp-1 phosphatase inhibitors, primary screen, biochemical, colorimetric, uHTS | 340,000 tested, 0.88% active | inhibition, % at 20 µM | Recombinant Scp1, phosphopeptide, malachite green phosphate absorbance | AID 493091, 2011 | Carboxy-terminal domain RNA polymerase II polypeptide A small phosphatase 1 (Homo …;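 active = inhibition above about 50% at 20 µM, limit read from the data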;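 also: plate controls were DMSO wells with enzyme for no effect and wells lacking enzyme for full effect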
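assay system = SCP-1 phosphatase catalytic domain, residues 76-261 | buffer or medium = 50 mM Tris acetate pH 5.5, 0.005% Tween-20, 10 mM MgCl2 | incubation = enzyme reaction 45 min at room temperature, colour 5 min, stabilisation 30 min | signal = Phosphate-binding colour reagent, absorbance read at 630 nm | measure = % inhibition at 20 µM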
SUMO1 PPI mod = modulators of SUMO1 protein-protein interactions, primary screen, biochemical, uHTS; Small ubiquitin-related modifier 1 (Homo sapiens), P63165; SUMO1 binding to a labelled peptide, TR-FRET, 1 h; inhibition, % at 20 µM; 360,000 tested, 0.33% active; AID 602429, 2012; in the data active = inhibition above about 37%
Target sequence (P63165 whole entry, looked up): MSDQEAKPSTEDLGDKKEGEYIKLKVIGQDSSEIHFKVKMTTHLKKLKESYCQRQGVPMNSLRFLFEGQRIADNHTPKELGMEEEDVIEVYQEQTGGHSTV
GRK2 aptamer HTS = compounds blocking aptamer binding on GRK2 – biochemical, human GRK2, bead flow cytometry, HTS, primary screen; Beta-adrenergic receptor kinase 1 (Homo sapiens), P25098; FAM-aptamer displacement from GRK2; inhibition of aptamer binding, % at 10 µM; 330,000 tested, 0.59% active;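 active = inhibition of aptamer binding above 40%, roughly 3 SD of noise, on plates passing a quality check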;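 also: median bead fluorescence of bound FAM aptamer so fluorescent compounds give negative values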
DNMT1 inh = human DNMT1 methyltransferase inhibitors, primary screen, biochemical, molecular beacon, fluorescence, HinP1I cleavage, uHTS | DNA (cytosine-5)-methyltransferase 1 (Homo sapiens), P26358 | inhibition (reported as % activation of signal), % at 10 µM | AID 588458, 2011 | 360,000 tested, 0.83% active; in the data active = inhibition above about 50%
STEP inh = STEP phosphatase inhibitors, primary screen, biochemical, fluorescence intensity, uHTS; Tyrosine-protein phosphatase non-receptor type 5 (Homo sapiens), P54829; recombinant STEP, OMFP fluorogenic substrate; inhibition, % at 20 µM; 360,000 tested, 0.25% active; AID 588621, 2011;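 active = inhibition at 20 µM, scaled per plate between control wells, above about 37%, limit read from the data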;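 also: 0% = DMSO with enzyme and substrate and 100% = substrate only without enzyme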
Target sequence (P54829 whole entry, looked up): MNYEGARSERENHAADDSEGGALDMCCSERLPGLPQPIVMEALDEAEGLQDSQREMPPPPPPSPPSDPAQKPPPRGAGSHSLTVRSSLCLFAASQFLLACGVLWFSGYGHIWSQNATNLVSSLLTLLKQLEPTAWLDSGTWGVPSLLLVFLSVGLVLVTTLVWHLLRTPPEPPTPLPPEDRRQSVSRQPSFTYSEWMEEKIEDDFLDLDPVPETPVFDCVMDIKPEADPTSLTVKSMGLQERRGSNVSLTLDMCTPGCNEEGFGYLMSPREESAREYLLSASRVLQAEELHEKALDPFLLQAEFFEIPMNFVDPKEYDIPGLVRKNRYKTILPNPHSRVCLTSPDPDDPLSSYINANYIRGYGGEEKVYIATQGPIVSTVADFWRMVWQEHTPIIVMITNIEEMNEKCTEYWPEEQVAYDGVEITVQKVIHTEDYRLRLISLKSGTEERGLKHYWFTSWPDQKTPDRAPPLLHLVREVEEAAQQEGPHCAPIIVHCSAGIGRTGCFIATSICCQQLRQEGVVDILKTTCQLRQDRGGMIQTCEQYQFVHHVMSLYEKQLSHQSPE
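System: STEP phosphatase, cell-free reaction; Buffer or medium: Bis-Tris pH 6.0 buffer with DTT, detergent; Incubation: 20 min at room temperature, dark; Measured by: fluorescence, 480/540 nm.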
Scp1 confirm = Scp-1 phosphatase inhibitors, retest, confirmation, biochemical, colorimetric, single concentration. shares compounds with Scp1 inh. recombinant SCP-1 catalytic domain, phosphate release, malachite green absorbance. inhibition, % at 20 µM. 2,500 tested, 61% active. AID 540281, 2011;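 also: plate controls were DMSO with enzyme for no effect and buffer wells lacking enzyme for full effect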
MG interference = colorimetric readout interference by compounds, confirmation, artefact control for Scp-1 inhibitor project, biochemical, single concentration | AID 540313, 2011 | 2,500 tested, under 10 active | shares compounds with Scp1 inh | apparent inhibition (interference), % at 20 µM | Colorimetric interference counterscreen, malachite green absorbance 630 nm;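 also: compounds added after enzyme reaction finished so only phosphate colour detection is probed; plate controls were DMSO wells with completed Scp-1 reaction for no effect and substrate wells lacking enzyme for full effect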
Scp1 DSF = Scp-1 binding by thermal shift, confirmation, orthogonal assay for Scp-1 inhibitor project, biophysical, differential scanning fluorimetry; thermal shift relative to vanadate control, % at 40 µM; Recombinant SCP1, Sypro Orange thermal shift Tm; shares compounds with Scp1 inh; 1,500 tested, 25% active;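 active = substances whose mean melting-temperature shift, as a percentage of the reference inhibitor's shift, reaches about 5.3%, limit read from the data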;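 also: 0% = Tm of DMSO wells and 100% = Tm with sodium orthovanadate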
Numbers without * were called inactive; / = no result given. A selection: hits, their analogues and other compounds. The true share with any hit is near 2.1%.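 The calls were made as follows, unless noted: active = inhibition of at least 30% at 20 µM; inactive = the rest.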

SMILES | LMPTP block | Scp1 inh | SUMO1 PPI mod | GRK2 aptamer HTS | DNMT1 inh | STEP inh | Scp1 confirm | MG interference | Scp1 DSF
C/C=C/C=C/C(=O)N1CC2(CC(c3cccc(NC(=O)/C=C/C)c3)=NO2)C[C@@H]1C(N)=O (stereo partly drawn) | 0.0 | 56.0* | 18.2 | 0.0 | -0.1 | -2.2 | 7.2 | -13.7 | /
O=C(CSc1nc2ccccc2[nH]1)NC1CCCC1 | 1.9 | 62.3* | 4.6 | 9.0 | 37.3 | 22.3 | 44.7* | -12.0 | -10.9
O=C(NCCCc1ccccn1)C1CCC(=O)N(Cc2cccc(F)c2)C1 (stereo not drawn) | -1.4 | -6.8 | -2.6 | 1.0 | 4.4 | -2.3 | / | / | /
Cc1ccc(NC(=O)CSc2nnc(C)c(=O)n2N)cc1 | -2.4 | -9.1 | -0.1 | 4.0 | 0.5 | -4.9 | / | / | /
O=C1CCN(Cc2ccccc2)S(=O)(=O)c2ccc(F)cc21 | -1.1 | 51.5* | 1.3 | 0.0 | 19.6 | -2.7 | 1.7 | -17.2 | /
O=C(NCc1cccnc1)c1cccc(S(=O)(=O)N2CCOCC2)c1 | -1.0 | 63.6* | 0.7 | 1.0 | -3.2 | 4.5 | -15.3 | -10.4 | /
CN1CCN(c2ccc(C(F)(F)F)cc2NC(=O)c2ccco2)CC1 | -1.2 | -6.9 | 4.0 | 0.0 | 1.4 | 0.8 | / | / | /
Cc1nnc(SCC(=O)Nc2ccc3[nH]c(=O)[nH]c3c2)s1 | -1.9 | -2.7 | -0.1 | 0.0 | -0.1 | -0.2 | / | / | /
O=C(Nc1nnc(C2CC2)s1)C1CC(=O)N(c2ccc3c(c2)OCCO3)C1 (stereo not drawn) | 3.1 | 61.1* | 4.6 | 18.0 | 39.5 | 2.7 | 56.0* | -18.3 | 1.9
C[C@@H]1COc2cccc(N3CCC[C@@H]3CO)c2S(=O)(=O)N1 | -0.8 | / | 1.0 | / | / | / | / | / | /
CCOc1ccc(NC(=O)c2ccc(NC(=O)c3ccc(NC(N)=O)cc3)cc2)cc1 | 35.2 | 58.8* | 30.1 | 0.0 | 55.9* | 9.1 | 35.1* | -12.9 | 8.0*
COc1cccc(C(C(=O)NCc2ccccc2)N2CCN(C(=O)C3CCCO3)CC2)c1OC (stereo not drawn) | -2.6 | / | -0.9 | / | / | / | / | / | /
CCN1C(=O)[C@H]2[C@H]3CN=C(SCC4CC4)N3[C@@](Cc3ccccc3)(C(=O)OC)[C@H]2C1=O | 1.6 | 82.5* | -1.6 | 0.0 | 4.5 | -2.6 | 95.9* | -6.2 | -11.8
CC(C)c1ccc(CC(=O)N2CCC2(C)C(=O)Nc2ccc3c(c2)OCCO3)cc1 (stereo not drawn) | 0.2 | / | 2.2 | / | -0.1 | 2.1 | / | / | /
O=C(Nc1ccc2c(c1)C(=O)NC2=O)c1cccc(C(F)(F)F)c1 | -2.1 | 88.4* | 8.6 | 0.0 | 25.7 | 4.8 | 52.9* | -10.9 | 4.7
Cc1ccc(NS(=O)(=O)c2ccc(OCC(=O)NCC3CCCO3)cc2)cc1 (stereo not drawn) | -1.0 | -8.4 | -0.2 | 0.0 | 0.3 | 2.1 | / | / | /
O=C(O)COc1ccc(Br)cc1/C=N/O | 2.9 | 59.8* | -0.2 | 13.0 | 19.4 | 11.1 | 51.6* | -3.0 | -14.1
COc1ccc(CN2C(=O)COc3ccccc3C2c2nc3ccccc3[nH]2)cc1 (stereo not drawn) | -1.5 | / | 3.5 | / | / | / | / | / | /
CCCCC(=O)Nc1nc2c(OC)cc([N+](=O)[O-])cc2s1 | -1.3 | -0.7 | -4.8 | 0.0 | 0.4 | -1.6 | / | / | /
O=C(CCN1C(=O)/C(=C/c2ccc(F)cc2)SC1=S)Nc1cc([N+](=O)[O-])ccc1O | 13.0 | 64.0* | -4.1 | 0.0 | 1.5 | 14.7 | 50.1* | -14.5 | 7.2*
O=c1[nH]c(Nc2ccc(F)cc2)cc2ccccc12 | 9.3 | -2.2 | 32.5 | 23.0 | 48.5 | 9.5 | / | / | /
COc1ccc(OC)c(NC(=O)c2ccc(OC3CSC3)cc2)c1 | 0.8 | -13.8 | 6.2 | 0.0 | -1.9 | 0.7 | / | / | /
C[n+]1cnn2c1SCC1(COC1)C2 | -2.5 | 104.3* | -0.8 | 4.0 | -1.4 | -1.2 | -12.0 | -15.1 | /
CC(=O)N1CCN(c2ccc(NC(=O)C(c3ccccc3)c3ccccc3)cc2)CC1 | -0.3 | -2.0 | 3.3 | 5.0 | 0.9 | 0.1 | / | / | /
COc1ccc(/C=C2\SC(=S)N(CCCC(=O)Nc3ccc(O)cc3)C2=O)cc1 | -0.2 | -10.7 | -25.2 | 0.0 | -13.6 | -3.0 | / | / | /
SMILES | LMPTP block | Scp1 inh | SUMO1 PPI mod | GRK2 aptamer HTS | DNMT1 inh | STEP inh | Scp1 confirm | MG interference | Scp1 DSF
COc1ccccc1N(CC(=O)NCCSCc1ccccc1Cl)S(C)(=O)=O | 0.0 | -4.5 | 3.7 | 1.0 | -2.1 | 2.4 | / | / | /
CC[C@]1(C(=O)OC)[C@H]2C(=O)N(Cc3ccccc3)C(=O)[C@H]2[C@H]2CN=C(SCC3CC3)N21 | -2.0 | 53.7* | 1.7 | 0.0 | 3.2 | 0.7 | -2.2 | -18.9 | /
CCN(CC(=O)Nc1ccc(Br)cc1)C(=O)Cc1cccc(F)c1 | 2.0 | 3.7 | 3.4 | 0.0 | -0.1 | -2.0 | / | / | /
CN(c1ccccc1)S(=O)(=O)c1cc(C(=O)OCC(=O)c2c(N)n(C)c(=O)n(C)c2=O)ccc1Cl | 1.5 | -9.0 | 2.9 | / | -8.1 | -0.6 | / | / | /
COc1ccc2cc(C(=O)Nc3ccc(S(N)(=O)=O)cc3)sc(=O)c2c1OC | 6.3 | 72.5* | -28.7 | 0.0 | 1.2 | 10.5 | 38.1* | -21.6 | -4.0
CC(=O)N1CCC(c2nc3ccccc3n2C(C)C(=O)NCc2ccccc2)CC1 (stereo not drawn) | 0.4 | / | -2.6 | / | / | / | / | / | /
O=C(CSc1ncn(-c2ccccc2)n1)Nc1nc2c(s1)CCCC2 | 3.7 | 78.8* | 10.8 | 6.0 | 35.9 | 7.4 | 63.9* | -7.6 | -0.9
CCCCc1c(CCC)c(=N)c2ccccc2n1C | 10.0 | 91.0* | 1.4 | 3.0 | 0.3 | -1.1 | 7.3 | -10.4 | /
O=C(NCc1ccccc1Cl)c1ccc(CS(=O)Cc2ccc(Cl)cc2)o1 (stereo not drawn) | -0.7 | -5.7 | 1.8 | 3.0 | -0.2 | -1.3 | / | / | /
COc1ccc(C2CC=C(C(C)=O)CN2S(=O)(=O)c2ccc(C)cc2)cc1 (stereo not drawn) | 0.5 | / | 3.8 | / | -3.3 | 0.8 | / | / | /
